Values belong to the compound of their own block, whether it stands above or below them.
Tests used:
[1] = Antiproliferative activity against human PC3 cells at 10 uM after 72 hrs by Alamar Blue assay relative to control; conditions: PC-3, 72 h
[2] = Antiproliferative activity against human PC3 cells after 72 hrs by Alamar Blue assay; conditions: PC-3, 72 h
[3] = Cell cycle arrest in human PC3 cells assessed as accumulation at G0/G1 phase at 0.1 uM after 24 hrs by propidium iodide staining-based flow cytometric method (reference value: 75.3 +/- 1.8%); type: functional; conditions: PC-3
Summary of the method: (§1)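 PC3 cells exposed 24 h to 0 (DMSO only), 0.1, 0.3 or 1 μM. Cells collected, washed in ice-cold PBS, fixed in 70% EtOH at −20 °C for 16 h. Stained 20 min at room temperature with 0.1% Triton X-100, 0.2 mg RNaseA and 2 μL PI (1 mg/mL) in 1 mL, then flow cytometry. Phase distribution fitted by ModFit.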

PC-3 [4] = assay: Induction of apoptosis in human PC3 cells assessed as increase in cell area after 72 hrs by Hoechst 33342/mitotracker deep red/cellmask plasma membrane probe-based fluorescence microscopy; type: functional
Summary of the method: (§2)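 PC3 cells seeded at 2000/well onto compound, grown 72 h at 37 °C, 5% CO2. Stained 30 min at 37 °C with Hoechst 33342 (1/1000), 1 μM MitoTracker Deep Red and CellMask plasma membrane (1/1000), then PBS wash. Automated wide-field imaging at 20×, 25 fields/well. Nuclei segmented by Hoechst, cytoplasm by CellMask, border cells excluded. Results normalized to DMSO; at least two experiments.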

PC-3 [5] = assay: Induction of apoptosis in human PC3 cells assessed as increase in mitochondrial area after 72 hrs by Hoechst 33342/mitotracker deep red/cellmask plasma membrane probe-based fluorescence microscopy; type: functional, cell-based
Summary of the method: as §2

[6] = Cell cycle arrest in human PC3 cells assessed as accumulation at G2/M phase at 0.1 uM after 24 hrs by propidium iodide staining-based flow cytometric method (reference value: 8.9 +/- 1.5%); type: functional; conditions: PC-3
Summary of the method: as §1

PC-3 [7] = assay: Induction of apoptosis in human PC3 cells assessed as appearance of aggregated mitochondrial texture after 72 hrs by Hoechst 33342/mitotracker deep red/cellmask plasma membrane probe-based fluorescence microscopy; type: functional, cell-based
Summary of the method: as §2

PC-3 [8] = assay: Induction of apoptosis in human PC3 cells assessed as increase in nuclear intensity after 72 hrs by Hoechst 33342/mitotracker deep red/cellmask plasma membrane probe-based fluorescence microscopy; type: functional, cell-based
Summary of the method: as §2

[9] = Cell cycle arrest in human PC3 cells assessed as accumulation at G0/G1 phase at 1 uM after 24 hrs by propidium iodide staining-based flow cytometric method (reference value: 75.3 +/- 1.8%); type: functional; conditions: PC-3
Summary of the method: as §1

[10] = Cell cycle arrest in human PC3 cells assessed as accumulation at S phase at 0.3 uM after 24 hrs by propidium iodide staining-based flow cytometric method (reference value: 15.8 +/- 0.3%); type: functional; conditions: PC-3
Summary of the method: as §1

[11] = Cell cycle arrest in human PC3 cells assessed as accumulation at G2/M phase at 0.3 uM after 24 hrs by propidium iodide staining-based flow cytometric method (reference value: 8.9 +/- 1.5%); type: functional; conditions: PC-3
Summary of the method: as §1

[12] = Cell cycle arrest in human PC3 cells assessed as accumulation at S phase at 1 uM after 24 hrs by propidium iodide staining-based flow cytometric method (reference value: 15.8 +/- 0.3%); type: functional; conditions: PC-3
Summary of the method: as §1

PC-3 [13] = assay: Induction of apoptosis in human PC3 cells assessed as chromatin condensation after 72 hrs by Hoechst 33342/mitotracker deep red/cellmask plasma membrane probe-based fluorescence microscopy; type: functional, cell-based
Summary of the method: as §2

PC-3 [14] = assay: Induction of apoptosis in human PC3 cells assessed as increase in cell size after 72 hrs by Hoechst 33342/mitotracker deep red/cellmask plasma membrane probe-based fluorescence microscopy; type: functional
Summary of the method: as §2

[15] = Cell cycle arrest in human PC3 cells assessed as accumulation at G0/G1 phase at 0.3 uM after 24 hrs by propidium iodide staining-based flow cytometric method (reference value: 75.3 +/- 1.8%); type: functional; conditions: PC-3
Summary of the method: as §1

[16] = Cell cycle arrest in human PC3 cells assessed as accumulation at G2/M phase at 1 uM after 24 hrs by propidium iodide staining-based flow cytometric method (reference value: 8.9 +/- 1.5%); type: functional; conditions: PC-3
Summary of the method: as §1

PC-3 [17] = assay: Induction of apoptosis in human PC3 cells assessed as appearance of rounded cells after 72 hrs by Hoechst 33342/mitotracker deep red/cellmask plasma membrane probe-based fluorescence microscopy; type: functional, cell-based
Summary of the method: as §2

[18] = Cell cycle arrest in human PC3 cells assessed as accumulation at S phase at 0.1 uM after 24 hrs by propidium iodide staining-based flow cytometric method (reference value: 15.8 +/- 0.3%); type: functional; conditions: PC-3
Summary of the method: as §1

PC-3 [19] = assay: Induction of apoptosis in human PC3 cells assessed as increase in mitochondrial intensity after 72 hrs by Hoechst 33342/mitotracker deep red/cellmask plasma membrane probe-based fluorescence microscopy; type: functional, cell-based
Summary of the method: as §2

Structure (SMILES): C[C@H](Cc1ccc2c(c1)OCO2)[C@H](C)Cc1ccc2c(c1)OCO2
inhibition at 10 µM [1]: 27%

Structure (SMILES): C[C@H]1[C@H](C)C(=O)O[C@@H]1c1ccc2c(c1)OCO2
inhibition at 10 µM [1]: 15%

Structure (SMILES): COc1cc([C@@H]2c3cc4c(cc3C[C@H]3COC(=O)[C@@H]32)OCO4)cc2c1OCO2 [AUSTROBAILIGNAN 1]
IC50 [2]: 0.05 µM

Structure (SMILES): COc1cc([C@@H]2c3cc4c(c(OC)c3C[C@H]3COC(=O)[C@@H]32)OCO4)cc(OC)c1OC
IC50 [2]: 0.016 µM

Structure (SMILES): COc1cc([C@@H]2c3cc4c(cc3C[C@@H](C)[C@@H]2C)OCO4)cc(OC)c1OC
IC50 [2]: 0.823 µM

Structure (SMILES): COc1cc(C(c2ccc(O)c(OC)c2)[C@@H](C)[C@H](C)CO)ccc1O
IC50 [2]: 6.36 µM

Structure (SMILES): CC(=O)O[C@H]1C(=O)[C@@]2(C)[C@H]([C@H](OC(=O)c3ccccc3)[C@]3(O)C[C@H](OC(=O)[C@H](O)[C@@H](NC(=O)c4ccccc4)c4ccccc4)C(C)=C1C3(C)C)[C@]1(OC(C)=O)CO[C@@H]1C[C@@H]2O [PACLITAXEL]
IC50 [2]: 0.002 µM

Structure (SMILES): COc1cc([C@@H]2c3cc4c(cc3C[C@H]3COC(=O)[C@@H]32)OCO4)cc(OC)c1OC [DESOXYPODOPHYLLOTOXIN]
IC50 [2]: 0.018 µM

The next lines start with results.

IC50 [2]: 2.06 µM
Structure (SMILES): COc1cc([C@@H]2c3cc4c(cc3C[C@@H](C)[C@@H]2C)OCO4)cc2c1OCO2

IC50 [2]: 5.11 µM
Structure (SMILES): COc1cc([C@@H]2O[C@H](c3ccc4c(c3)OCO4)[C@@H](C)[C@@H]2C)ccc1O

IC50 [2]: 1.63 µM
Structure (SMILES): COc1cc([C@@H]2c3cc4c(cc3C[C@@H](C)[C@@H]2C(=O)O)OCO4)cc2c1OCO2

IC50 [2]: 1.91 µM
Structure (SMILES): COc1cc(C(=O)O[C@@H](c2ccc3c(c2)OCO3)[C@H](C)C(C)=O)ccc1O
Activity [3]: 62.6%
Activity (PC-3 [4]): Dose-dependent effect
Activity (PC-3 [5]): Dose-dependent effect
Activity [6]: 9.9%
Activity (PC-3 [7]): Dose-dependent effect
Activity (PC-3 [8]): Dose-dependent effect
Activity [9]: 61.1%
Activity [10]: 32.2%
Activity [11]: 4.4%
Activity [12]: 35.1%
Activity (PC-3 [13]): Dose-dependent effect
Activity (PC-3 [14]): Dose-dependent effect
Activity [15]: 63.4%
Activity [16]: 3.8%
Activity (PC-3 [17]): Dose-dependent effect
Activity [18]: 27.5%
Activity (PC-3 [19]): Dose-dependent effect

IC50 [2]: 0.047 µM
Structure (SMILES): COc1cc([C@@H]2c3cc4c(c(OC)c3C[C@H]3COC(=O)[C@@H]32)OCO4)cc2c1OCO2
